# Measurements from ChEMBL document CHEMBL1149438, “Antimalarial activity of 4-(5-trifluoromethyl-1H-pyrazol-1-yl)-chloroquine analogues” (Bioorg Med Chem Lett, 2006).
# System: Plasmodium falciparum
# Experiment: Antimalarial activity against chloroquine-resistant Plasmodium falciparum W2 infected human erythrocytes
# Type: functional, organism-based
# Conditions: not given
# Method in brief: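 P. falciparum W2 (chloroquine-resistant) grown in human O+ erythrocytes, RPMI 1640 with 10% human plasma. Sorbitol-synchronized trophozoites plated at 2% parasitaemia, 2.5% haematocrit. Molecules dissolved in ethanol, serially diluted in hypoxanthine-free RPMI 1640, chloroquine reference run in parallel. Growth read by [³H]hypoxanthine incorporation. IC50 taken relative to drug-free control cultures.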
row,SMILES,IC50 [µg/mL]
1,Fc1ccc(-c2cc(C(F)(F)F)n(-c3ccnc4cc(Cl)ccc34)n2)cc1,27.6
2,OC1(C(F)(F)F)CC(c2ccc(-c3ccccc3)cc2)=NN1c1ccnc2cc(Cl)ccc12 (stereo not given),2.12
3,OC1(C(F)(F)F)CC(c2ccc(Br)cc2)=NN1c1ccnc2cc(Cl)ccc12 (stereo not given),1.55
4,OC1(C(F)(F)F)CC(c2ccc(Cl)cc2)=NN1c1ccnc2cc(Cl)ccc12 (stereo not given),1.69
5,COc1ccc(-c2cc(C(F)(F)F)n(-c3ccnc4cc(Cl)ccc34)n2)cc1,> 50
6,Cc1ccc(C2=NN(c3ccnc4cc(Cl)ccc34)C(O)(C(F)(F)F)C2)cc1 (stereo not given),3.04
7,OC1(C(F)(F)F)CC(c2ccccc2)=NN1c1ccnc2cc(Cl)ccc12 (stereo not given),1.39
8,COc1ccc(C2=NN(c3ccnc4cc(Cl)ccc34)C(O)(C(F)(F)F)C2)cc1 (stereo not given),> 50
9,O=[N+]([O-])c1ccc(C2=NN(c3ccnc4cc(Cl)ccc34)C(O)(C(F)(F)F)C2)cc1 (stereo not given),5.71
10,FC(F)(F)c1cc(-c2ccc(-c3ccccc3)cc2)nn1-c1ccnc2cc(Cl)ccc12,18.5
11,Cc1cc(C(F)(F)F)n(-c2ccnc3cc(Cl)ccc23)n1,4.29
12,FC(F)(F)c1cc(-c2ccc(Br)cc2)nn1-c1ccnc2cc(Cl)ccc12,> 50
13,Cc1ccc(-c2cc(C(F)(F)F)n(-c3ccnc4cc(Cl)ccc34)n2)cc1,> 50
14,OC1(C(F)(F)F)CC(c2ccc(F)cc2)=NN1c1ccnc2cc(Cl)ccc12 (stereo not given),2.13
15,FC(F)(F)c1cc(-c2ccccc2)nn1-c1ccnc2cc(Cl)ccc12,9.53
16,FC(F)(F)c1cc(-c2ccc(Cl)cc2)nn1-c1ccnc2cc(Cl)ccc12,> 50
17,O=[N+]([O-])c1ccc(-c2cc(C(F)(F)F)n(-c3ccnc4cc(Cl)ccc34)n2)cc1,> 50

# System: Plasmodium berghei
# Experiment: Growth inhibition of Plasmodium berghei infected BALB/c mice (Mus musculus) at 20 mg/kg perorallydose
# Type: functional, NK65
# Design: scale not given: the % may be the effect or the level left
# Conditions: route oral
# Method in brief: (§1)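 Balb/c mice infected with blood-stage P. berghei, 6 per group, given 20 mg/kg orally or subcutaneously. Controls were untreated or saline-treated mice, plus mice given non-curative chloroquine. Blood smears were methanol-fixed and Giemsa-stained, and parasitaemia was counted in 1000 to 6000 erythrocytes. Percent reduction of parasite growth is relative to non-treated mice at day 7 post-inoculation.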
row,SMILES,Activity [%]
1,OC1(C(F)(F)F)CC(c2ccc(Br)cc2)=NN1c1ccnc2cc(Cl)ccc12 (stereo not given),0
2,OC1(C(F)(F)F)CC(c2ccc(Cl)cc2)=NN1c1ccnc2cc(Cl)ccc12 (stereo not given),0
3,OC1(C(F)(F)F)CC(c2ccccc2)=NN1c1ccnc2cc(Cl)ccc12 (stereo not given),0

# System: Plasmodium berghei
# Experiment: Growth inhibition of Plasmodium berghei infected BALB/c mice (Mus musculus) at 20 mg/kg subcutaneous dose
# Type: functional, NK65
# Design: scale not given: the % may be the effect or the level left
# Conditions: not given
# Method in brief: as §1
row,SMILES,Activity [%]
1,OC1(C(F)(F)F)CC(c2ccc(Br)cc2)=NN1c1ccnc2cc(Cl)ccc12 (stereo not given),82
2,OC1(C(F)(F)F)CC(c2ccc(Cl)cc2)=NN1c1ccnc2cc(Cl)ccc12 (stereo not given),47
3,OC1(C(F)(F)F)CC(c2ccccc2)=NN1c1ccnc2cc(Cl)ccc12 (stereo not given),0

# System: Plasmodium berghei
# Experiment: Growth inhibition of Plasmodium berghei in BALB/c mice (Mus musculus) at 15 mg/kg peroral dose
# Type: functional, NK65
# Design: scale not given: the % may be the effect or the level left
# Conditions: route oral
row,SMILES,Activity [%]
1,CCN(CC)CCCC(C)Nc1ccnc2cc(Cl)ccc12 (stereo not given) [CHLOROQUINE],53

# System: Plasmodium berghei
# Experiment: Growth inhibition of Plasmodium berghei infected BALB/c mice (Mus musculus) at 15 mg/kg subcutaneous dose
# Type: functional, NK65
# Design: scale not given: the % may be the effect or the level left
# Conditions: not given
row,SMILES,Activity [%]
1,CCN(CC)CCCC(C)Nc1ccnc2cc(Cl)ccc12 (stereo not given) [CHLOROQUINE],100
